The source made the active and inactive calls. No cut-off for these calls is given here.
Assays:
[1] = tested on: HL-60; assay: Cytotoxicity against human HL60 cells; format: functional
[2] = tested on: HOP-92; assay: Cytotoxicity against human HOP92 cells; format: functional
[3] = tested on: UACC-257; assay: Cytotoxicity against human UACC257 cells; format: functional
[4] = tested on: PtK2; assay: Induction of oxidative stress in potoroo PtK2 cells assessed as change in microtubular network after 24 hrs by immunofluorescence microscopic analysis; format: functional, cell-based; conditions: Potorous tridactylus
Outline: (§1)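 PtK2 cells were grown on coverslips and treated once semi-confluent, for 24 h. Cells were fixed with 3.7% paraformaldehyde followed by 0.1% Triton X-100, or with cold methanol/acetone 50:50. Primary and secondary antibodies were applied for 45 min each: anti-GRP94 for ER, anti-α-tubulin. Actin was stained with phalloidin and nuclei with DAPI. Imaging was by fluorescence microscopy with a CCD camera.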

[5] = tested on: OVCAR-3; assay: Cytotoxicity against human OVCAR3 cells; format: functional
[6] = tested on: HCT-116; assay: Cytotoxicity against human HCT116 cells; format: functional
[7] = tested on: CCRF-CEM; assay: Cytotoxicity against human CCRF-CEM cells; format: functional
[8] = tested on: NCI/ADR-RES; assay: Cytotoxicity against human NCI/ADR-RES cells; format: functional
[9] = tested on: SF-539; assay: Cytotoxicity against human SF539 cells; format: functional
[10] = tested on: TK-10; assay: Cytotoxicity against human TK10 cells; format: functional
[11] = tested on: Saccharomyces cerevisiae; assay: Growth inhibition of SOD2-deficient Saccharomyces cerevisiae YHR008C mutant at 20 ug/disc 24 to 48 hrs by agar diffusion assay; format: functional; conditions: read-out: DIZ
Outline: (§2)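 S. cerevisiae deletion mutants or wild type grown on YPD, seeded into liquid agar medium at an optical density of 0.1. 6 mm paper discs soaked with methanolic compound solution were placed on the plates and incubated at 30 °C. Growth was checked after 1 and 2 days, and the inhibition zone diameter was recorded in mm.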

[12] = tested on: LOX IMVI; assay: Cytotoxicity against human LOXIMVI cells; format: functional
[13] = tested on: Saccharomyces cerevisiae; assay: Growth inhibition of PST2-deficient Saccharomyces cerevisiae YDR032C mutant at 20 ug/disc 24 to 48 hrs by agar diffusion assay; format: functional; conditions: read-out: DIZ; outline: as §2
[14] = tested on: SW-620; assay: Cytotoxicity against human SW620 cells; format: functional
[15] = tested on: IGROV-1; assay: Cytotoxicity against human IGROV1 cells; format: functional
[16] = tested on: PC-3; assay: Cytotoxicity against human PC3 cells; format: functional
[17] = tested on: Saccharomyces cerevisiae; assay: Growth inhibition of UFD2-deficient Saccharomyces cerevisiae YDL190C mutant at 20 ug/disc after 24 to 48 hrs by agar diffusion assay; format: functional; conditions: read-out: DIZ; outline: as §2
[18] = tested on: Malme-3M; assay: Cytotoxicity against human MALME-3M cells; format: functional
[19] = tested on: NCI-H522; assay: Cytotoxicity against human NCI-H522 cells; format: functional
[20] = Cytotoxicity against human PHF cells after 24 hrs by MTT assay; format: cell-based
Outline: (§3)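 MTT assay. Cells were seeded at 50,000 cells/mL in medium with 10% fetal calf serum and grown for two days at 37 °C, 10% CO2. Serial dilutions of compound were then added for 24 h. MTT was added (final 0.5 mg/mL) for 2 h, and the formazan was pelleted, washed, dissolved in isopropanol with 0.4% HCl and read at 590 nm. IC50 is the concentration giving 50% of untreated-control absorbance, taken from dose-response curves; mean of two parallel experiments.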

[21] = tested on: ACHN; assay: Cytotoxicity against human ACHN cells; format: functional
[22] = tested on: Saccharomyces cerevisiae; assay: Growth inhibition of GSH2-deficient Saccharomyces cerevisiae YOL049W mutant at 20 ug/disc after 24 to 48 hrs by agar diffusion assay; format: functional; conditions: read-out: DIZ; outline: as §2
[23] = tested on: UACC-62; assay: Cytotoxicity against human UACC62 cells; format: functional
[24] = tested on: Saccharomyces cerevisiae; assay: Growth inhibition of POS5-deficient Saccharomyces cerevisiae YPL188W mutant at 20 ug/disc after 24 to 48 hrs by agar diffusion assay; format: functional; conditions: read-out: DIZ; outline: as §2
[25] = tested on: A-431; assay: Cytotoxicity against human A431 cells after 24 hrs by MTT assay; format: functional, cell-based; conditions: A-431, 24 h; outline: as §3
[26] = tested on: CAKI-1; assay: Cytotoxicity against human Caki1 cells; format: functional
[27] = tested on: PtK2; assay: Induction of oxidative stress in potoroo PtK2 cells assessed as reduction in cell adhesion after 24 hrs by immunofluorescence microscopic analysis; format: functional, cell-based; conditions: Potorous tridactylus; outline: as §1
[28] = tested on: NCI-H226; assay: Cytotoxicity against human NCI-H226 cells; format: functional
[29] = tested on: PtK2; assay: Induction of oxidative stress in potoroo PtK2 cells assessed as reduction in actin stress fibres after 24 hrs by immunofluorescence microscopic analysis; format: functional, cell-based; conditions: Potorous tridactylus; outline: as §1
[30] = tested on: MCF7; assay: Cytotoxicity against human MCF7 cells; format: functional
[31] = tested on: HT-29; assay: Cytotoxicity against human HT-29 cells; format: functional
[32] = tested on: NCI-H23; assay: Cytotoxicity against human NCI-H23 cells; format: functional
[33] = tested on: RXF 393; assay: Cytotoxicity against human RXF393 cells; format: functional
[34] = tested on: PtK2; assay: Induction of oxidative stress in potoroo PtK2 cells assessed as hole in the endoplasmic reticulum after 24 hrs by immunofluorescence microscopic analysis; format: functional, cell-based; conditions: Potorous tridactylus; outline: as §1
[35] = tested on: K562; assay: Cytotoxicity against human K562 cells; format: functional
[36] = tested on: KM12; assay: Cytotoxicity against human KM12 cells; format: functional
[37] = tested on: COLO 205; assay: Cytotoxicity against human COLO205 cells; format: functional
[38] = tested on: RPMI-8226; assay: Cytotoxicity against human RPMI8226 cells; format: functional
[39] = tested on: SF-268; assay: Cytotoxicity against human SF268 cells; format: functional
[40] = read-out: pLC50 (the source's name) (converted)

In the case of CC1=C(SCCC(=O)OC(C[Se]C2=C(C)C(=O)c3ccccc3C2=O)C(=O)NCCCCCC(=O)OCc2ccccc2)C(=O)c2ccccc2C1=O (stereo not given), the GI50 [1] is reported as 3.09 µM, the LC50 [1] is reported as > 100 µM and the TGI ([1]; read-out: pTGI (converted)) is reported as 8.51 µM. It also gave a GI50 [2] of 2.69 µM, an LC50 (50% lethal concentration) [2] of 30.9 µM and a TGI ([2]; read-out: pTGI (converted)) of 7.94 µM. For the same compound, the GI50 [3] was 3.47 µM, the LC50 [3] was 34.7 µM and the TGI ([3]; read-out: pTGI (converted)) was 10 µM. For the same compound, the Activity [4] was “inactive”, the GI50 [5] was 5.01 µM and the LC50 [5] was 42.7 µM. The TGI ([5]; read-out: pTGI (converted)) was 18.2 µM, the GI50 [6] was 2 µM and the LC50 [6] was 11.7 µM. The TGI ([6]; read-out: pTGI (converted)) was 4.57 µM, the GI50 [7] was 2.82 µM and the LC50 [7] was > 100 µM. The TGI ([7]; read-out: pTGI) was > 100 µM, the GI50 [8] was 4.57 µM and the CC50 [8, 40] was 81.3 µM. For the same compound, the TGI ([8]; read-out: pTGI (converted)) was 18.2 µM, the GI50 [9] was 4.47 µM and the LC50 [9] was 43.7 µM. The TGI ([9]; read-out: pTGI (converted)) was 15.5 µM, the GI50 [10] was 13.8 µM and the LC50 [10] was 53.7 µM. It also gave a TGI ([10]; read-out: pTGI (converted)) of 26.9 µM, a zone of inhibition at 20 µg/disc [11] of 15 mm and a GI50 [12] of 2.75 µM. For the same compound, the LC50 [12] was 69.2 µM, the TGI ([12]; read-out: pTGI (converted)) was 11.5 µM and the zone of inhibition at 20 µg/disc [13] was 11 mm. For the same compound, the GI50 [14] was 2.45 µM, the LC50 [14] was 36.3 µM and the TGI ([14]; read-out: pTGI (converted)) was 9.33 µM. It also gave a GI50 [15] of 2.14 µM, an LC50 (concentration killing 50% of cells) [15] of 53.7 µM and a TGI ([15]; read-out: pTGI (converted)) of 14.5 µM. The GI50 [16] was 2.57 µM, the LC50 [16] was 55 µM and the TGI ([16]; read-out: pTGI (converted)) was 9.12 µM. For the same compound, the zone of inhibition at 20 µg/disc [17] was 0 mm, the GI50 [18] was 2.09 µM and the LC50 [18] was 56.2 µM. For the same compound, the TGI ([18]; read-out: pTGI (converted)) was 6.92 µM, the GI50 [19] was 3.98 µM and the LC50 [19] was 44.7 µM. It also gave a TGI ([19]; read-out: pTGI (converted)) of 15.1 µM, an IC50 [20] of 5 µM and a GI50 [21] of 12 µM. For the same compound, the LC50 [21] was 63.1 µM, the TGI ([21]; read-out: pTGI (converted)) was 27.5 µM and the zone of inhibition at 20 µg/disc [22] was 10 mm. It also gave a GI50 [23] of 8.13 µM, an LC50 [23] of 46.8 µM and a TGI ([23]; read-out: pTGI (converted)) of 20.9 µM. It also gave a zone of inhibition at 20 µg/disc [24] of 10 mm, an IC50 [25] of 6 µM and a GI50 [26] of 6.92 µM. For the same compound, the LC50 [26] was 51.3 µM, the TGI ([26]; read-out: pTGI (converted)) was 21.4 µM and the Activity [27] was “Active”. For the same compound, the GI50 [28] was 19.5 µM, the CC50 [28, 40] was > 100 µM and the TGI ([28]; read-out: pTGI (converted)) was 51.3 µM. The Activity [29] was “Active”, the GI50 [30] was 4.79 µM and the LC50 [30] was > 100 µM. The TGI ([30]; read-out: pTGI (converted)) was 29.5 µM, the GI50 [31] was 3.55 µM and the LC50 [31] was 83.2 µM. For the same compound, the TGI ([31]; read-out: pTGI (converted)) was 20.9 µM, the GI50 [32] was 2.75 µM and the LC50 [32] was 52.5 µM. For the same compound, the TGI ([32]; read-out: pTGI (converted)) was 7.76 µM, the GI50 [33] was 14.8 µM and the LC50 [33] was 53.7 µM. For the same compound, the TGI ([33]; read-out: pTGI (converted)) was 28.2 µM, the Activity [34] was “Active” and the GI50 [35] was 3.02 µM. The LC50 [35] was > 100 µM, the TGI ([35]; read-out: pTGI) was > 100 µM and the GI50 [36] was 1.41 µM. For the same compound, the LC50 [36] was 13.8 µM, the TGI ([36]; read-out: pTGI (converted)) was 4.07 µM and the GI50 [37] was 7.94 µM. The CC50 [37, 40] was 56.2 µM, the TGI ([37]; read-out: pTGI (converted)) was 22.4 µM and the GI50 [38] was 2.63 µM. For the same compound, the LC50 [38] was > 100 µM, the TGI ([38]; read-out: pTGI (converted)) was 7.76 µM and the GI50 [39] was 7.41 µM. It also gave an LC50 [39] of 44.7 µM and a TGI ([39]; read-out: pTGI (converted)) of 20 µM.

Source: ChEMBL document CHEMBL2177069, “Novel peptidomimetic compounds containing redox active chalcogens and quinones as potential anticancer agents” (Eur J Med Chem, 2012)
